# The full list was thinned out, with hits kept by preference.
# T cruzi inh: T. cruzi replication inhibition | T. cruzi beta-gal in NIH3T3, luminescence, 90 h | inhibition, % (test concentration not listed) | 300,000 compounds, 1.4% hits | AID 1885;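 active = mean inhibition across valid replicates above about 55%, limit read from the data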;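 also: signal also drops with host cell toxicity which is not excluded here; 0% = plate median of DMSO wells and 100% = zero luminescence signal; higher percent means less beta-gal luminescence so fewer parasites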
#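 Assay system: NIH/3T3 fibroblasts plus reporter T. cruzi. Amount: NIH/3T3 cells, 5,000 per well. Buffer or medium: DMEM, 2% fetal bovine serum. Doses: compound pinned at 50 nL/well, DMSO. Schedule: ≥90 h infection period, 3 h prior cell attachment. Signal: luminescent β-galactosidase signal after 60 min lysis. Read-out: parasite load inhibition, %.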
# Dynein cargo inh: blocks dynein driven cargo transport along microtubules; 3617.4 mouse cells, GR-EGFP nuclear translocation imaging; test concentration mostly 20 µM; stimulated with dexamethasone, 1 µM; hits give low values; z-score, hits read low; 220,000 compounds, 0.47% hits;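 active = plate z-score of nuclear minus cytoplasmic receptor signal below a set negative limit, without overly bright fluorescence or cell loss, cut at about -3.5 in these data, passing the limit was not always enough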;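 also: z-score of nuclear minus cytoplasmic ring GR-EGFP intensity difference per well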
#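 Buffer or medium: tet-free, stripped-serum medium; reagent: dexamethasone at 1.0 µM final, 30 min; incubation: 48 h induction, 1 h compound, 30 min dex at 37 °C; measured by: formaldehyde fixation, Hoechst nuclear stain, 10x automated fluorescence imaging; read-out: nuclear-to-cytoplasmic GR-EGFP distribution per well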
# CHOP inhibitor: CHOP inhibition in unfolded protein response | CHO-K1 CHOP-promoter luciferase, tunicamycin-induced, 15-18 h | 220,000 compounds, 3.8% hits | inhibition, % at 10 µM;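 active = compounds that reduced the stress-induced luciferase reporter signal by more than about 70% of percent inhibition, limit read from the data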;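 also: 0% = tunicamycin plus vehicle and 100% = wells without tunicamycin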
# XBP1 UPR activ: adaptive UPR (XBP1) activation | CHO-XBP1 luciferase reporter, IRE1-XBP1 UPR activation, luminescence; percent of tunicamycin response, DMSO as zero | activation, % at 20 µM | 330,000 compounds, 0.33% hits;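 active = versus positive control, 20 µM dose yields 30% or more activation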;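 also: 100% = tunicamycin at 10 µg/mL and 0% = DMSO only wells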
#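 Material: CHO-XBP1 cells stably carrying IRE1-XBP1-driven luciferase reporter / Amount: 1000 cells per well / Compound: 20 µM, 1% DMSO / Times: 6 h treatment, 37 °C / Detection: luciferase luminescence / Measure: % activation of reporter signal versus tunicamycin and DMSO controls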
# CHOP UPR activ: apoptotic UPR (CHOP) activation | CHO-CHOP luciferase reporter, luminescence; percent of tunicamycin response over DMSO baseline | activation, % at 10 µM | 330,000 compounds, 0.34% hits;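 active = at 10 µM dose, activation of 40% or more, normalized to positive control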;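 also: 100% = tunicamycin at 10 µg/mL and 0% = DMSO alone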
#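 Assay system: CHO cells with stable CHOP pathway luciferase reporter; Buffer or medium: F12 plus 10% serum; Times: 16-18 h cell attachment, then 6 h compound exposure, 37 °C; Signal: luciferase luminescence; Read-out basis: percent activation relative to tunicamycin control; Control set: tunicamycin high control, DMSO low control.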
# L major viab: inhibitors of Leishmania major promastigote growth; AID 1063; inhibition, % at 10 µM; 200,000 compounds, 9% hits; Leishmania major promastigotes, resazurin fluorescence viability; in the data active = inhibition above about 50%;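 also: promastigotes grown with compound for 44 hours at 28 °C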
# An asterisk follows results filed as active; x = no result shown.
SMILES,T cruzi inh,Dynein cargo inh,CHOP inhibitor,XBP1 UPR activ,CHOP UPR activ,L major viab
Cc1csc(=O)n1CCC(=O)OCC(=O)NNC(=O)c1ccccc1,-4,x,x,-2,2,x
O=C(CN(C(=O)CSc1nnc(COc2ccccc2)o1)c1ccc(F)cc1)NC1CCCCC1,21,-0.57,52,-4,1,52*
O=C1c2cccc3cccc(c23)C(=O)N1CCN1CCN(CC(O)COCc2ccc(Cl)cc2)CC1 (stereo not drawn),12,-0.85,67,-5,0,40
CC1(C)CC(=O)C(C=Nc2ccccc2C(=O)O)=C(O)C1,-1,-0.6,17,-3,-2,3
CC(C)NC(=S)N=Nc1c(O)[nH]c2ccc(C(C)C)cc12,59*,-0.67,34,0,-2,91*
C/C(=N\NC(=O)C(O)c1ccccc1)c1ccc(Br)s1 (stereo not drawn),-17,x,x,-4,2,x
Nc1nnc(N)c2ccccc12,2,-1.1,27,-2,0,3
Cc1ccc(C(=O)OCC(=O)Nc2ccccc2)cc1NC(=O)c1ccco1,-1,-0.1,1,1,5,26
Fc1ccc(NC(=S)Nc2ccc(Cl)cc2)cc1,-49,-0.76,12,-2,-2,63*
Oc1ccc2ccccc2c1CNc1cnc2ccccc2c1,-18,0.54,87*,2,3,-5
CN(C)CC(C)(C)CNS(=O)(=O)c1ccc(Cl)c(Cl)c1,43,1.2,10,-4,3,80*
COc1ccc(C2CC(O)(c3ccccc3)Oc3cc(OC)ccc32)cc1 (stereo not drawn),-2,0.022,92*,1,4,x
O=C(CNc1cccc([N+](=O)[O-])c1)N/N=C/c1ccc([N+](=O)[O-])o1,68*,-0.28,-12,-2,1,100*
Cc1ccc(C(=O)C(c2ccccc2)N2Cc3ccccc3C2=N)cc1 (stereo not drawn),37,1.2,70,9,1,99*
COc1ccc(-c2csc(NC(=O)c3cccc(S(=O)(=O)N4CCN(C)CC4)c3)n2)cc1,31,-0.16,47,1,-1,63*
Cc1ccccc1C(=O)Oc1cccc(Nc2ncnc3ccccc23)c1,-8,-0.67,x,2,9,57*
COc1cc(NS(=O)(=O)c2ccc(Nc3nc(-c4ccccc4)cs3)cc2)nc(OC)n1,-3,0.16,90*,x,x,11
CCCCOc1ccc(S(=O)(=O)N2CCN(C)CC2)cc1,-34,x,x,-1,2,x
CC(C)(C)c1ccccc1OCCOCCSc1ncccn1,28,2.7,42,-1,0,97*
O=c1c(Cc2ccc(F)cc2)c(O)ccn1CCCn1ccnc1,-3,0.86,7,-3,0,-7
COc1ccc(/C=C2\CCc3ccccc3C2=O)cc1Cn1nc(C)cc1C,15,-0.19,70*,1,2,74*
CCOC(=O)CCNC(=O)N1CCCC(N(C)CCc2ccc(OC)c(OC)c2)C1 (stereo not drawn),3,x,x,-2,-1,x
CCC(C)NS(=O)(=O)c1ccc(NC(=O)C(Sc2ccccc2)c2ccccc2)cc1 (stereo not drawn),58*,-0.1,9,3,2,68*
O=C(CC(c1ccccc1)c1ccccc1O)NCc1ccco1 (stereo not drawn),4,-0.4,6,-3,0,-2
COC(=O)[C@@]1(Cc2ccc(F)cc2)[C@H]2c3cc(C(=O)N(C)C)n(Cc4ccc(OC(F)(F)F)cc4)c3C[C@H]2CN1C(=O)c1ccccc1,45,-1.3,50,3,4,83*
CCSc1ncc(/C=N/Nc2ccc(Cl)cc2)n1C,34,-0.73,38,9,7,78*
COc1cccc(NC(=O)CN(C)S(=O)(=O)c2ccc3[nH]c(=O)oc3c2)c1,-22,x,x,-5,0,x
Cc1cccc(Oc2ncnc(N)c2[N+](=O)[O-])c1C,-1,-0.83,19,-1,0,-4
COc1ccc(NC(=S)NC2CCCCC2)c(OC)c1,19,-0.46,-5,-1,0,6
